Screens from PubChem.
Sampled rows, rich in hits. Any-hit rate of the full collection: about 3.6%.
PAFAH1B2 FP inh: blocks human PAF acetylhydrolase 1b catalytic subunit 2; 340,000 compounds, 1.2% hits; recombinant PAFAH1B2, FP-rhodamine activity probe, fluorescence polarization; inhibition, % at 3.39 µM;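 active means inhibition above the mean of all tested compounds plus 3 SD, cut at about 24% in these data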
Target sequence (P68402 whole entry, looked up): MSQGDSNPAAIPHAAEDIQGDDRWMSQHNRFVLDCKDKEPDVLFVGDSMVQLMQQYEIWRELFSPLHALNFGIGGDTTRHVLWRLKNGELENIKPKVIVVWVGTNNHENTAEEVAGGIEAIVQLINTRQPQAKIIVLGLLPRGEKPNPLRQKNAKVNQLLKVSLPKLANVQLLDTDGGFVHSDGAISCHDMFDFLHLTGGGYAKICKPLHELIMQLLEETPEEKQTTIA
VIM-2 inhibitor: inhibitors of Pseudomonas aeruginosa VIM-2 metallo-beta-lactamase | purified VIM-2, nitrocefin hydrolysis, epi-absorbance fluorescence | 290,000 compounds, 0.89% hits | AID 1527 | inhibition, % at 5.6 µM;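 active means inhibition above the mean of all tested compounds plus 3 SD, cutoff set per screening run, cut at about 7.5% in these data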;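 further: red hydrolysis product quenches plate fluorescence so inhibitors raise well fluorescence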
IMP-1 inh: blocks Pseudomonas aeruginosa IMP-1 metallo-beta-lactamase; purified IMP-1, nitrocefin hydrolysis, epi-absorbance fluorescence; inhibition, % at 5.6 µM; 290,000 compounds, 0.45% hits;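 active means inhibition above the mean plus 3 SD of all compounds in the same screening run, cut at about 4.5% in these data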
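Material – recombinant IMP-1 enzyme, purified · Amount – IMP-1 0.2 nM before substrate addition · Medium – HEPES buffer pH 7.1 with ZnSO4 and Brij 35 · Timing – 25 °C, 15 min preincubation, 25 min reaction · Measured by – plate fluorescence quenching by hydrolysis product, ex 480/em 530 nm · Read-out – percent enzyme inhibition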
PAFAH1B3 inh: blocks human PAF acetylhydrolase 1B catalytic subunit 3; AID 492972; 340,000 compounds, 0.28% hits; Q15102; recombinant PAFAH1B3, FP-rhodamine probe, fluorescence polarization; inhibition, % at 3.39 µM;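 active means inhibition above the screen-wide average of all tested compounds plus 3 SD, cut at about 25% in these data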
PAFAH2 inh: inhibitors of human PAFAH2; Q99487; recombinant PAFAH2, FP-rhodamine activity probe, fluorescence polarization; inhibition, % at 3.39 µM; 340,000 compounds, 0.99% hits; AID 492956;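 active means inhibition above the mean over all tested compounds plus 3 SD, cut at about 30% in these data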;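 further: inhibitors block probe labeling of enzyme so polarization drops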
pPAFAH inh: pPAFAH (human) enzyme inhibition; Q13093; recombinant pPAFAH, FP-rhodamine probe fluorescence polarization; inhibition, % at 3.39 µM; 330,000 compounds, 1.5% hits; AID 463082;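 active means inhibition above the mean inhibition across the screen plus 3 SD, cut at about 25% in these data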;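 further: inhibitors block binding of the rhodamine activity-based probe so polarization drops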
Target sequence (Q13093 whole entry, looked up): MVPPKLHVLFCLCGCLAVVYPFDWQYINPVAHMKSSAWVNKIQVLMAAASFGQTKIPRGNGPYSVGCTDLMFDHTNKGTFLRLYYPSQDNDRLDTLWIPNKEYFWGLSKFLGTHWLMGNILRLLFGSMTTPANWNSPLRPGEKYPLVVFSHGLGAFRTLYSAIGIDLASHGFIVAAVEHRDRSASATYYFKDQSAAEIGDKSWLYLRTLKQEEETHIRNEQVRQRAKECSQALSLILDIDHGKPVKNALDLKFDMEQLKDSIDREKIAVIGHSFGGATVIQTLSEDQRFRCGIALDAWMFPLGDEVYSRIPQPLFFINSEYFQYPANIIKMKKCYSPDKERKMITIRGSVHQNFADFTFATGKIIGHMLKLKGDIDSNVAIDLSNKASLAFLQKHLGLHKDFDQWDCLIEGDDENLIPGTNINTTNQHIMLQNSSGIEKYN
Of the large screens only hits and unclear results are named; the others gave an inactive call.

O=[n+]1c2c(n([O-])c3cc(Br)ccc31)CCCC2	none
O=C(O)c1cccc(N2C(=O)c3cccc4c(Cl)ccc(c34)C2=O)c1	none
Cc1cc(C)c(NS(=O)(=O)c2c(C(=O)N3CCOCC3)c(C)n(C)c2C)c(C)c1	pPAFAH inh 29
Brc1ccc2c(c1)CN1CCCC1=N2	none
Cc1ccc(N=C2NC(=O)CS2)cc1	none
O=C(O)c1cnn(-c2nc(-c3ccc(Br)cc3)cs2)c1C(F)(F)F	PAFAH1B2 FP inh 40
Nc1cc2c(cc1O)CCCC2	pPAFAH inh 31
Cc1ccccc1C(=O)N(Cc1cccs1)C1CCS(=O)(=O)C1 (configuration not stated)	none
CCOC(=O)c1c(NC(=O)/C=C/C(=O)O)sc(C)c1-c1ccc(C(C)(C)C)cc1	pPAFAH inh 33
CCCN1CCC(=O)N(CCO)CC1	none
CCSc1nnc(NC(=O)CCNS(=O)(=O)c2ccccc2F)s1	none
O=C(O)c1ccc2nc(-c3ccco3)c(-c3ccco3)nc2c1	PAFAH1B2 FP inh 24, PAFAH1B3 inh 52, PAFAH2 inh 40 (no result: pPAFAH inh)
Cc1ccc(NC(=O)COC(=O)[C@H](C)N2C(=O)C3CC=CCC3C2=O)cc1S(=O)(=O)N(C)C (some centres not stated)	none
COc1cc(/C=C2\CCCc3c2nc2ccccc2c3C(=O)O)cc([N+](=O)[O-])c1O	pPAFAH inh 32.3
Cc1[nH]c2ccccc2c1/C=C/C(=O)c1ccncc1	VIM-2 inhibitor 8.5
NC(=O)Nc1ccc(Oc2c(F)c(F)c(F)c(F)c2F)cc1	pPAFAH inh 29
COc1cccc(/C=N/NC(=O)c2[nH]c(C)c(C(=O)N/N=C/c3cccc(OC)c3O)c2C)c1O	PAFAH1B3 inh 45.2, pPAFAH inh 28.2
O=C(Cc1cccc(NC(=O)C2CCCN(C(=O)C3CC3)C2)c1)Nc1cccc(C(=O)N2CCOCC2)c1 (configuration not stated)	none (no result: VIM-2 inhibitor, IMP-1 inh, pPAFAH inh)
Cc1c(/C=N\NC(=O)c2cccc(F)c2)cnn1C	none
Cc1nn(-c2ccc(F)cc2)c2sc(C(=O)N3CCCCCC3)cc12	none
CCCCOc1ccc(C(=O)OCC(=O)Nc2cc(C)c(C)cc2[N+](=O)[O-])cc1	none
Cc1ccc(S(=O)(=O)Nc2ccc(S(=O)(=O)NCC3CCCO3)cc2)cc1 (configuration not stated)	PAFAH1B2 FP inh 43
CC(C)c1cc(C(=O)N2CCCC(N3CCN(c4ccc(F)cc4)CC3)C2)n(C)n1 (configuration not stated)	none (no result: pPAFAH inh)
O=C1c2cc(Cl)ccc2-c2c(O)cc(Cl)cc21	none (no result: VIM-2 inhibitor, IMP-1 inh, pPAFAH inh)
CCCCOC(=O)c1ccc(NC(C)=O)cc1	none
CCc1cc(=O)oc2cc(C)cc(OCC(=O)NC(Cc3ccc(Cl)cc3)C(=O)O)c12 (configuration not stated)	PAFAH1B2 FP inh 25
O=c1nc2c(O)cccn2c2c1c(=O)[nH]c1ccccc12	IMP-1 inh 8.3 (no result: pPAFAH inh)
N#Cc1ccc(OCC(=O)OCCCOC(=O)COc2ccc(C#N)cc2)cc1	pPAFAH inh 32
CN(CCS(=O)(=O)c1ccc(Cl)cc1)Cc1cccnc1	none
O=[N+]([O-])c1cccc(N(CC(O)CN2CCCCC2)S(=O)(=O)c2ccccc2)c1 (configuration not stated)	none
COC(=O)CNC(=O)COC(=O)c1ccc(OC)c([N+](=O)[O-])c1	none
COc1ccc2c(CC(=O)OCC(=O)Nc3cccc(C)c3)coc2c1	pPAFAH inh 32.9 (no result: VIM-2 inhibitor, IMP-1 inh)
COc1cc2c(cc1OC)C(C)N(C(=O)[C@@H](NC(=O)c1ccccc1)C(C)C)CC2 (some centres not stated)	none
CCOC(=O)c1c(-c2ccccc2)csc1/N=C/C1C(=O)CCCC1=O	none
CCN(CC)c1ncnc2c1sc1nc(N3CCOCC3)c3c(c12)CCC3	IMP-1 inh 7.0 (no result: PAFAH1B2 FP inh, PAFAH1B3 inh, PAFAH2 inh, pPAFAH inh)
CC(=NCCCn1ccnc1)C1=C(O)c2ccccc2C1=O	VIM-2 inhibitor 12
Cc1ccc(NS(=O)(=O)c2ccc(N/N=C/c3ccncc3)c([N+](=O)[O-])c2)c(C)c1	none
Cc1ccc(C(OCC(O)CNCc2ccc(F)cc2)c2ccccc2)cc1 (configuration not stated)	none
O=C(NCCCO)Nc1ccc2nc(-c3ccco3)c(-c3ccco3)nc2c1	pPAFAH inh 62 (no result: PAFAH1B2 FP inh, PAFAH1B3 inh, PAFAH2 inh)
CCOc1ccccc1N1CN(C2CCCCC2)CNC1=S	none (no result: PAFAH1B2 FP inh, PAFAH1B3 inh, PAFAH2 inh)
O=C(CSc1nnnn1-c1ccccc1)NCC1(N2CCCCC2)CCCCC1	none (no result: VIM-2 inhibitor, IMP-1 inh)
COCCNC(=O)c1ccc(N2CC3CC(C2)c2cccc(=O)n2C3)c(NC(=O)c2c(F)cccc2F)c1 (configuration not stated)	none
N#CC1C(=O)NC(=O)C(C#N)C12CCCC(C(F)(F)F)C2 (configuration not stated)	none (no result: VIM-2 inhibitor, IMP-1 inh, pPAFAH inh)
CC(=O)Nc1ccc(NC(=O)c2ccco2)cc1	none
CC(=Nc1ccccc1)C1=C(O)C(Cc2ccccc2)NC1=O (configuration not stated)	none (no result: VIM-2 inhibitor, IMP-1 inh, pPAFAH inh)
COC(=O)c1ccccc1NC(=O)CCS(=O)(=O)c1ccc(Br)cc1	IMP-1 inh 34.9 (no result: pPAFAH inh)
CCOc1ccc(Nc2c3ccccc3nc3ccccc23)cc1	VIM-2 inhibitor 9.6
CCOC(=O)N1CCc2c(sc(NC(=O)c3ccc(Cl)s3)c2C(N)=O)C1	pPAFAH inh 24.9 (no result: PAFAH1B2 FP inh, PAFAH1B3 inh, PAFAH2 inh)
N#Cc1ccc(OCC(O)CN2CCN(c3ncc(C(F)(F)F)cc3Cl)CC2)cc1 (configuration not stated)	none
O=C(O)c1sccc1SCc1ccc(Cl)cc1Cl	PAFAH1B2 FP inh 30.1
Cc1ccc2occ(/C=N/NC(=O)c3ccccc3Br)c(=O)c2c1	IMP-1 inh 5.2
CC(=O)Nc1cc(C)nn1-c1nc(C)cc(C)n1	VIM-2 inhibitor 9.3
Oc1c(Cl)cc(Cl)cc1CNc1ccc(Br)cn1	IMP-1 inh 6.1
Cc1ccc(C(=O)NCC(=O)OCC(=O)NC(C)c2ccccc2)s1 (configuration not stated)	none
CCc1nn(C(C)C(=O)N2CCc3ccccc3C2)c(=O)c2cc3occc3n12 (configuration not stated)	none
CC[C@H](C)[C@H](NC(=O)OCc1ccccc1)C(=O)OCC(=O)N1CCN(c2ccc(F)cc2)CC1	none (no result: VIM-2 inhibitor, IMP-1 inh, pPAFAH inh)
COC(=O)c1[nH]c2ccc(Cl)cc2c1NC(=O)CCN1CCN(C2CCCCC2)CC1	IMP-1 inh 8.0
Cc1cccc(C2C3=C(Nc4[nH]n(-c5ccccc5)c(=O)c42)c2ccccc2C3=O)c1 (configuration not stated)	PAFAH1B2 FP inh 52, PAFAH2 inh 62 (no result: pPAFAH inh)
CNc1ccccc1C(=O)OCC(=O)N(CCOC)c1c(N)n(CC(C)C)c(=O)[nH]c1=O	none (no result: VIM-2 inhibitor, IMP-1 inh)
O=C(NC1CCCCCC1)C1CCCN(S(=O)(=O)c2cccs2)C1 (configuration not stated)	none
COc1ccc2c(CC(=O)OCC(=O)c3ccccc3OC)coc2c1	none
CCOc1ccccc1N=NC1C(=O)N(C(N)=S)N=C1C (configuration not stated)	none
O=C1CSC(c2ccccc2O)N1Cc1ccccc1 (configuration not stated)	PAFAH1B2 FP inh 25
O=C(NCCCN1CCN(c2cccc(Cl)c2)CC1)C1CCC(=O)N1Cc1ccccc1Cl (configuration not stated)	IMP-1 inh 6.5 (no result: pPAFAH inh)
CCOc1ccccc1NC(=O)CCS(=O)(=O)c1ccc(Br)cc1	IMP-1 inh 18.1
Clc1ccc2c(SCC3CO3)c3ccccc3nc2c1 (configuration not stated)	none (no result: VIM-2 inhibitor, IMP-1 inh, pPAFAH inh)
